Results taken from ChEMBL document CHEMBL3232958, “Antiproliferative and uncoupling effects of delocalized, lipophilic, cationic gallic acid derivatives on cancer cell lines. Validation in vivo in singenic mice” (J Med Chem, 2014).
Calls of active or inactive are those of the source. The rule behind the calls is not given here.

Key:
CCRF-CEM = assay: Cytotoxicity against human CCRF-CEM cells after 48 hrs by neutral red assay; format: functional, cell-based
Summary of the method: (§1)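 Neutral red uptake after 48 h exposure at 37 °C, 5% CO2. Seeding: 1 × 10^5 cells/mL for TA3, TA3-MTX-R and CCRF-CEM; 4 × 10^4 cells/mL for MM3MG. Dye at 100 μg/mL for 2 h, then ethanol/acetic acid extraction and absorbance at 540 nm. IC50 from variable-slope sigmoidal dose–response fit; at least three independent experiments in triplicate, mean ± SEM.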

[1] = Cytotoxicity against mouse multidrug-resistant TA3-MTX-R cells after 48 hrs by neutral red assay; format: functional, cell-based; summary of the method: as §1
[2] = Cytotoxicity against mouse MM3MG cells after 48 hrs by neutral red assay; format: cell-based; summary of the method: as §1
[3] = Cytotoxicity against mouse TA3/Ha cells after 48 hrs by neutral red assay; format: functional, cell-based; summary of the method: as §1
TA3/Ha [4] = assay: Decrease of mitochondrial transmembrane potential in mouse TA3/Ha cell mitochondria at 0.5 uM after 5 mins by safranin staining; format: functional
Summary of the method: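 Safranin (20 μM) absorbance change at 511–533 nm in isolated mitochondria (1.0 mg/mL) in sucrose/KCl/Hepes pH 7.4 buffer with EGTA and phosphate. Baseline 5 min, then 2 mM glutamate + 2 mM malate for 5 min, then cation added. Mean ± SD of at least three experiments.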

TA3/Ha [5] = assay: Cytotoxicity against mouse TA3/Ha cells up to 24 hrs by lactate dehydrogenase assay; format: functional, cell-based
Summary of the method: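 LDH release measured with a kit on 2 × 10^5 cells/mL incubated at 37 °C, 5% CO2, 90% humidity. Supernatant taken after centrifugation at 600g for 3 min, then 30 min with reaction mix at room temperature; absorbance read at 450 nm.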

[6] = Uncoupling respiration effect in mouse TA3/Ha cells after 2 mins by polarographic analysis in presence of FCCP; format: functional
Summary of the method: (§2)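 Polarographic respiration of digitonin-permeabilized cells (0.013 μg/mg protein; 2.5 mg protein/mL) in PBS pH 7.4 with 10 mM succinate and 1 μg/mL oligomycin. Cations added in 3 μL DMSO. Atractyloside 5 nmol/mg protein was added before succinate. FCCP added at the end: 0.15 μM for TA3, 0.25 μM for TA3-MTX-R. Slope and K0.5 taken from log–log linear regression; at least three experiments.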

TA3/Ha [7] = assay: Induction of NAD(P)H oxidation in mouse TA3/Ha cells assessed as reduction of NAD(P)H/NAD(P)+ ratio by spectrofluorometer analysis; format: functional, cell-based
Summary of the method: (§3)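 NAD(P)H autofluorescence (ex 340, em 420 nm) at 25 °C with stirring. Medium: PBS pH 7.4, 2.5 mM glutamine, TA3 cells at 2.5 mg protein/mL. Rotenone (12 μM), FCCP (6 μM) or test cation added during the time course.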

[8] = Uncoupling respiration effect in mouse TA3/Ha cells after 2 mins by polarographic analysis in presence of atractyloside; format: functional; summary of the method: as §2
TA3/Ha [9] = assay: Induction of mitochondrial swelling in mouse TA3/Ha cell mitochondria at 0.15 mM by UV/vis spectrophotometer analysis in presence of cyclosporine-A; format: functional
Summary of the method: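 Same swelling set-up with TA3/Ha mitochondria (0.5 mg/mL, KCl/Tris pH 7.4, glutamate/malate) at 0.15 mM cation, with increasing cyclosporine concentrations.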

TA3/Ha [10] = assay: Antitumor activity against mouse TA3/Ha cells allografted in CAF1-Jax mouse syngenic model assessed as inhibition of tumor growth at 10 mg/kg, ip administered every 48 hrs of 30 days; format: functional, organism-based; design: dose 10 mg/kg
Summary of the method: (§4)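 Adult male CAF1-Jax mice; 1.0 × 10^6 TA3/Ha cells in 0.1 mL 0.9% NaCl injected subcutaneously into the back. 10 mg/kg given ip every 48 h for 30 days to groups of six mice; controls received vehicle. Tumor diameters measured three times weekly; volume = (max diameter)(min diameter)²/2. Two independent experiments.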

TA3/Ha [11] = assay: Induction of mitochondrial swelling in mouse TA3/Ha cell mitochondria at 0.15 mM by UV/vis spectrophotometer analysis in presence of N-acetylcysteine; format: functional
Summary of the method: (§5)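 Same swelling set-up with TA3/Ha mitochondria at 0.15 mM cation, in the presence of NEM, DTT or NAC. Mean ± SEM of at least three experiments, ANOVA with Bonferroni test.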

[12] = Cell cycle arrest in mouse TA3/Ha cells assessed as accumulation at G0/G1 phase at 0.1 to 5 uM after 24 hrs; format: functional, cell-based
[13] = Toxicity in mouse TA3/Ha cells assessed as cell membrane integrity after 24 hrs using propidium iodide by flow cytometry; format: cell-based; settings: 2 to 4 h, in the assay text read “after 2 to 4 hrs” for “after 24 hrs”
Summary of the method: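 Membrane integrity by PI uptake on flow cytometry. Cells were seeded, grown for 24 h at 37 °C, 5% CO2, then given fresh medium with cation for 2 and 4 h before PI was added. Mean ± SEM of at least three experiments.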

TA3-MTX-R [14] = assay: Induction of mitochondrial swelling in mouse TA3-MTX-R cell mitochondria at 0.15 mM by UV/vis spectrophotometer analysis in presence of N-acetylcysteine; format: functional
[15] = Ratio of IC50 for mouse MM3MG cells to IC50 for mouse TA3/Ha cells
Summary of the method: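 Ratio of 48 h neutral red IC50 values. MM3MG seeded at 4 × 10^4 cells/mL, TA3 at 1 × 10^5 cells/mL. Each IC50 from a variable-slope sigmoidal fit of at least three independent experiments.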

TA3-MTX-R [16] = assay: Induction of mitochondrial swelling in mouse TA3-MTX-R cell mitochondria at 0.05 to 0.20 mM by UV/vis spectrophotometer analysis; format: functional
[17] = Uncoupling respiration effect in mouse TA3-MTX-R cells after 2 mins by polarographic analysis in presence of FCCP; format: functional; summary of the method: as §2
TA3/Ha [18] = assay: Decrease of mitochondrial transmembrane potential in mouse TA3/Ha cell mitochondria at 0.5 uM after 5 mins by JC-1 staining; format: functional
TA3/Ha [19] = assay: Induction of NAD(P)H oxidation in mouse TA3/Ha cells assessed as reduction of NAD(P)H/NAD(P)+ ratio at 2.5 mg of protein/mL by spectrofluorometer analysis; format: functional, cell-based; summary of the method: as §3
TA3/Ha (Mus musculus) [20] = assay: Induction of mitochondrial swelling in mouse TA3/Ha cell mitochondria at 0.15 mM by UV/vis spectrophotometer analysis in presence of dithiothreitol
TA3/Ha [21] = assay: Induction of mitochondrial swelling in mouse TA3/Ha cell mitochondria at 0.15 mM by UV/vis spectrophotometer analysis in presence of N-ethylmaleimide; format: functional; summary of the method: as §5
TA3/Ha [22] = assay: Decrease of mitochondrial transmembrane potential in mouse TA3/Ha cell mitochondria at 0.5 uM after 5 mins by JC-1 staining in presence of ADP; format: functional
TA3/Ha [23] = assay: Induction of apoptosis in mouse TA3/Ha cells assessed as early stage apoptotic cells at 0.5 uM after 24 to 48 hrs using annexin V/propidium iodide staining by flow cytometry; format: functional, cell-based
Summary of the method: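 Annexin V-FITC/PI flow cytometry on 1 × 10^5 cells/mL treated for 24 and 48 h at 37 °C, 5% CO2. 5 min staining at room temperature; 5000 events recorded. Early apoptosis scored as annexin V+/PI−. Staurosporine 10 μM as positive control; at least three experiments, ANOVA with Bonferroni test.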

TA3/Ha [24] = assay: Reduction of ATP level in mouse TA3/Ha cells after 2 hrs by CellTiter-Glo luminescent assay; format: functional, cell-based
Summary of the method: (§6)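 CellTiter-Glo luminescence on 2 × 10^5 cells/mL incubated with cation for 2 h. Aliquot held 10 min at room temperature in the dark before reading; at least three experiments.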

[25] = Uncoupling respiration effect in mouse TA3-MTX-R cells after 2 mins by polarographic analysis in presence of atractyloside; format: functional; summary of the method: as §2
TA3/Ha [26] = assay: Induction of mitochondrial swelling in mouse TA3/Ha cell mitochondria at 0.15 mM by UV/vis spectrophotometer analysis in presence of dithiothreitol; format: functional; summary of the method: as §5
TA3/Ha [27] = assay: Antitumor activity against mouse TA3/Ha cells allografted in CAF1-Jax mouse syngenic model assessed as increase of host survival at 10 mg/kg, ip administered every 48 hrs of 30 days; format: functional, organism-based; design: dose 10 mg/kg
TA3/Ha [28] = assay: Induction of apoptosis in mouse TA3/Ha cells assessed as caspase 3 activation at 0.5 uM after 24 hrs by Western blot analysis; format: functional, cell-based
Summary of the method: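 Caspase 3 measured by Western blot. RIPA lysates, 50 μg protein run on 12% SDS–PAGE. Anti-caspase 3 (1:1000) and tubulin loading control (1:10000) overnight at 4 °C; HRP secondary for 2 h. ECL detection and densitometry.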

TA3/Ha (Mus musculus) [29] = assay: Induction of mitochondrial swelling in mouse TA3/Ha cell mitochondria at 0.15 mM by UV/vis spectrophotometer analysis in presence of cyclosporine-A
TA3/Ha [30] = assay: Induction of mitochondrial swelling in mouse TA3/Ha cell mitochondria at 0.05 to 0.20 mM by UV/vis spectrophotometer analysis; format: functional
Mus musculus = assay: Toxicity in mouse TA3/Ha cells allografted CAF1-Jax mouse syngenic model at 10 mg/kg, ip administered every 48 hrs of 30 days; format: organism-based; design: dose 10 mg/kg, route intraperitoneal; settings: in vivo; summary of the method: as §4
TA3/Ha [31] = assay: Reduction of ATP level in mouse TA3/Ha cells at 1 to 20 uM after 2 hrs by CellTiter-Glo luminescent assay; format: functional, cell-based; summary of the method: as §6
TA3/Ha (Mus musculus) [32] = assay: Induction of mitochondrial swelling in mouse TA3/Ha cell mitochondria at 0.15 mM by UV/vis spectrophotometer analysis in presence of N-ethylmaleimide
TA3/Ha [33] = assay: Increase of oxygen consumption in mouse TA3/Ha cell mitochondria using glutamate and malate as substrate at 10^-4 M after 2 mins by polarographic analysis; format: functional
Summary of the method: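 Clark electrode polarography of isolated mitochondria (1.0 mg/mL) at 25 °C. Medium: sucrose/KCl, 3 mM phosphate, Hepes pH 7.0, 2 mM MgCl2. Substrates 2 mM glutamate + 2 mM malate; 0.5 mM ADP, oligomycin and KCN also used.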

## CCCCCCCCOC(=O)c1cc(O)c(O)c(O)c1 [OCTYL_GALLATE]
CCRF-CEM
  IC50: 58.5 µM
[1]
  IC50: 29.8 µM
[2]
  IC50: > 200 µM
[3]
  IC50: 35.9 µM

## CCCCCCCCCCCCOC(=O)c1cc(O)c(O)c(O)c1 [DODECYL GALLATE]
CCRF-CEM
  IC50: 15.5 µM
[1]
  IC50: 3 µM
[2]
  IC50: 30 µM
[3]
  IC50: 7.06 µM

## O=C(OCCCCCCCCCC[P+](c1ccccc1)(c1ccccc1)c1ccccc1)c1cc(O)c(O)c(O)c1.[Br-]
TA3/Ha [4]
  Activity: Active
TA3/Ha [5]
  Activity: Active
[6]
  K0.5: 1.21 µM
TA3/Ha [7]
  Activity: Dose-dependent effect
CCRF-CEM
  IC50: 1.65 µM
[8]
  K0.5: 4.29 ×10⁻⁵ M
TA3/Ha [9]
  Activity: Active
TA3/Ha [10]
  TGI: Active
TA3/Ha [11]
  Activity: inactive
[12]
  Activity: Active
[13]
  Activity: Non-toxic
TA3-MTX-R [14]
  Activity: Active
[15]
  Ratio IC50: 17
TA3-MTX-R [16]
  Activity: Active
[17]
  K0.5: 1.8 ×10⁻⁵ M
TA3/Ha [18]
  Activity: Active
TA3/Ha [19]
  Activity: Active
TA3/Ha (Mus musculus) [20]
  Activity: inactive
[1]
  IC50: 0.38 µM
TA3/Ha [21]
  Activity: inactive
TA3/Ha [22]
  Activity: Active
TA3/Ha [23]
  Activity: Active
TA3/Ha [24]
  Activity: Dose-dependent effect
[2]
  IC50: 7.1 µM
[25]
  K0.5: 5.24 ×10⁻⁵ M
TA3/Ha [26]
  Activity: inactive
TA3/Ha [27]
  Activity: Active
[3]
  IC50: 0.4 µM
TA3/Ha [28]
  Activity: Active
TA3/Ha (Mus musculus) [29]
  Activity: Active
TA3/Ha [30]
  Activity: Active
Mus musculus
  Activity: Non-toxic
TA3/Ha [31]
  Activity: Active
TA3/Ha (Mus musculus) [32]
  Activity: inactive

## O=C(OCCCCCCCC[P+](c1ccccc1)(c1ccccc1)c1ccccc1)c1cc(O)c(O)c(O)c1.[Br-]
TA3/Ha [5]
  Activity: Active
[6]
  K0.5: 2.25 ×10⁻⁴ M
CCRF-CEM
  IC50: 34.6 µM
[13]
  Activity: Non-toxic
[17]
  K0.5: 1.91 ×10⁻⁴ M
[1]
  IC50: 14.4 µM
TA3/Ha [23]
  Activity: Active
TA3/Ha [24]
  Activity: Dose-dependent effect
[2]
  IC50: 29.4 µM
TA3/Ha [33]
  Activity: Active
[3]
  IC50: 13.4 µM
TA3/Ha [28]
  Activity: inactive
TA3/Ha [31]
  Activity: Active

## O=C(OCCCCCCCCCCCC[P+](c1ccccc1)(c1ccccc1)c1ccccc1)c1cc(O)c(O)c(O)c1.[Br-]
TA3/Ha [5]
  Activity: Active
[6]
  K0.5: 2.9 ×10⁻⁵ M
CCRF-CEM
  IC50: 0.58 µM
[13]
  Activity: Non-toxic
[17]
  K0.5: 3.1 ×10⁻⁵ M
[1]
  IC50: 1.2 µM
TA3/Ha [23]
  Activity: Active
TA3/Ha [24]
  Activity: Dose-dependent effect
[2]
  IC50: 1.38 µM
[3]
  IC50: 0.74 µM
TA3/Ha [28]
  Activity: inactive
TA3/Ha [31]
  Activity: Active
